Results published in ChEMBL document CHEMBL1129251 (J Med Chem, 1996).

How the values were obtained:
[1] = target: T1, Adrenergic receptor alpha-2 (Rattus norvegicus, UniProt P22086+P19328+P22909); assay: Alpha-2 adrenergic receptor binding affinity was tested against membrane preparations of rat brain using 0.2 nM [3H]rauwolscine as radioligand
T1 sequence (P22086 whole entry): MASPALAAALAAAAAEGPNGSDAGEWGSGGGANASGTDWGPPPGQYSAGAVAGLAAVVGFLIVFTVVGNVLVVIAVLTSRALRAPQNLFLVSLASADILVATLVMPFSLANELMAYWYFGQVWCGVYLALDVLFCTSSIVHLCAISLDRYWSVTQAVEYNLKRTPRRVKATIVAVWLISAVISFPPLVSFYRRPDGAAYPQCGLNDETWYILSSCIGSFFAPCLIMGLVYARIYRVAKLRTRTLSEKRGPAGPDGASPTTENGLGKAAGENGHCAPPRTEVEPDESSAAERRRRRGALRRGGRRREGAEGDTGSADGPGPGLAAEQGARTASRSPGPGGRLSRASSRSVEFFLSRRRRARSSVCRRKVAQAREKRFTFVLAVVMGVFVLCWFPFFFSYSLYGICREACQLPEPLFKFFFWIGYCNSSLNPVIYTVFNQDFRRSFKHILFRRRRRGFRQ
T1 sequence (P19328 whole entry): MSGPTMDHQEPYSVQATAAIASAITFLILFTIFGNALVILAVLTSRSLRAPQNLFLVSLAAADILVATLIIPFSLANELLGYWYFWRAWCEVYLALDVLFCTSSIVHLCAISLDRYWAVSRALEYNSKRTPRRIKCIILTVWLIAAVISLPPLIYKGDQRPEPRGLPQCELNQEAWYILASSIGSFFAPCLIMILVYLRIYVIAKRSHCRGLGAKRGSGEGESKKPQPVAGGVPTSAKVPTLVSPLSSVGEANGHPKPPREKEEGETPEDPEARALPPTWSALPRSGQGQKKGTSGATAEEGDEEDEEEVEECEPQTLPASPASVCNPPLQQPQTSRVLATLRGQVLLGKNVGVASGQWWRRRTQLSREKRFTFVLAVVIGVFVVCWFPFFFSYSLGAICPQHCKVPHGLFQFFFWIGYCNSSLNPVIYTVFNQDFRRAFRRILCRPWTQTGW
T1 sequence (P22909 whole entry): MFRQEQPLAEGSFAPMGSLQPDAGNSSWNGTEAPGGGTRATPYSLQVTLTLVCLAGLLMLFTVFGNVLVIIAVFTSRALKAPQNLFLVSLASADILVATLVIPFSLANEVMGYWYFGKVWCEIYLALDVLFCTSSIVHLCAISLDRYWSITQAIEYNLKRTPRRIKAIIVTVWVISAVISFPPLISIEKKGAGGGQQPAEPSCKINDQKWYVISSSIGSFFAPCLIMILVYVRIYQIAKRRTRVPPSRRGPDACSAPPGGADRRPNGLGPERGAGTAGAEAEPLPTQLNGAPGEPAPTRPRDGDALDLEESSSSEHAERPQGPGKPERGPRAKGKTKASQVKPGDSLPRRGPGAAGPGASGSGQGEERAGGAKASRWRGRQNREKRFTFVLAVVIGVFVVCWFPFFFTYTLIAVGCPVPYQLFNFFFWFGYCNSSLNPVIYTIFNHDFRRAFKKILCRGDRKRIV
How it was run: (§1)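 Rat frontal cortex membranes at about 500 µg/mL protein, labelled with [3H]rauwolscine in Tris buffer pH 7.4 containing 10 mM EDTA. Nonspecific binding set by 10 µM phentolamine. 30 °C for 30 min, then filtration and scintillation counting, in triplicate.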

[2] = Selectivity ratio of Ki of alpha-1 adrenergic receptor to alpha-2 receptor
[3] = target: T2, Adrenergic receptor alpha-1 (Rattus norvegicus, UniProt P15823+P23944+P43140); assay: Alpha-1 adrenergic receptor binding affinity in rat brain membranes; assay type: cell membranes
T2 sequence (P15823 whole entry): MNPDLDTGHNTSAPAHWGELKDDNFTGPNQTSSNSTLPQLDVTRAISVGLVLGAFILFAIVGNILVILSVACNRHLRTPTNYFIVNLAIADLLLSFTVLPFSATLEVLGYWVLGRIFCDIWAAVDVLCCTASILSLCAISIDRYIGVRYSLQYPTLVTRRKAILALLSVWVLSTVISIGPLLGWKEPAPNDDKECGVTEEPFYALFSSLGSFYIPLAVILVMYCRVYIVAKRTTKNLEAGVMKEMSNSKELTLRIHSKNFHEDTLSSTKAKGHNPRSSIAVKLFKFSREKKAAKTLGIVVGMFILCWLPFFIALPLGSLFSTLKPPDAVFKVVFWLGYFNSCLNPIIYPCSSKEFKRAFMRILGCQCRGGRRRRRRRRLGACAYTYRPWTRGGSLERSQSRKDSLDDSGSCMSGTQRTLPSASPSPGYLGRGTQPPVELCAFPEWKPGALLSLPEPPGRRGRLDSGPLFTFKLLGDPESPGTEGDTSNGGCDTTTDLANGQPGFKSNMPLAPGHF
T2 sequence (P23944 whole entry): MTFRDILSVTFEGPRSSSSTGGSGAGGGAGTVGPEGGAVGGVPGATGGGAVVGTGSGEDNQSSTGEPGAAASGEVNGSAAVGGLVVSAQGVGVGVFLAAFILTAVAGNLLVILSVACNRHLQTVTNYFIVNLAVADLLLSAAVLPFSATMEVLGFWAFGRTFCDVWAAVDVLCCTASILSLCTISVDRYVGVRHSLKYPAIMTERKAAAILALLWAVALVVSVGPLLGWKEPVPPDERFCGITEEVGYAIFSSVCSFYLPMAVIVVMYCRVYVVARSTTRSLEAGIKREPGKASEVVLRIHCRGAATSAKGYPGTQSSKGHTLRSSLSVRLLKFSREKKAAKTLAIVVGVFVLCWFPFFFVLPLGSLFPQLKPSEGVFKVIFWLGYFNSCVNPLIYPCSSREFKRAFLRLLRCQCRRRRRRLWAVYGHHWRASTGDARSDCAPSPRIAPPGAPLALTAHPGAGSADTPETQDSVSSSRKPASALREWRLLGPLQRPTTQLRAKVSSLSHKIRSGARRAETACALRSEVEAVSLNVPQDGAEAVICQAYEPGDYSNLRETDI
T2 sequence (P43140 whole entry): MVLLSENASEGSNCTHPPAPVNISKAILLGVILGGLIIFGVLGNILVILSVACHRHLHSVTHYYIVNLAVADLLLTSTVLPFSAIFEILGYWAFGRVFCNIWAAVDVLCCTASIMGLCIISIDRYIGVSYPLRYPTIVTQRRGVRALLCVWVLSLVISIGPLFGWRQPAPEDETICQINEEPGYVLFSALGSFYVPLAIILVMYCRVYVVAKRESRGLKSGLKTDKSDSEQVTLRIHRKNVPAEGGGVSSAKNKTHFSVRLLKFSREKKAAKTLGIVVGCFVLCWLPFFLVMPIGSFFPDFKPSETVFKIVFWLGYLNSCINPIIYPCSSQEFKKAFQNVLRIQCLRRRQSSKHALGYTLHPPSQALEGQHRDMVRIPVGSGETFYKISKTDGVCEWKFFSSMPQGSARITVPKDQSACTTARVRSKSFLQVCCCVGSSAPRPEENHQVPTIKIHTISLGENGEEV
How it was run: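 Rat frontal cortex membranes, washed in 50 mM Tris-HCl/10 mM MgCl2 pH 7.4, at about 300 µg/mL protein. Labelled with 0.1 nM [3H]prazosin in the same buffer. Nonspecific binding set by 10 µM phentolamine. 30 °C for 30 min, then filtration and scintillation counting, in triplicate.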

[4] = target: T3, Adrenergic receptor alpha-2 (Homo sapiens, UniProt P08913+P18825+P18089); assay: Alpha-2 adrenergic receptor antagonistic activity in human blood platelets.; assay type: functional, tissue-based
T3 sequence (P08913 whole entry): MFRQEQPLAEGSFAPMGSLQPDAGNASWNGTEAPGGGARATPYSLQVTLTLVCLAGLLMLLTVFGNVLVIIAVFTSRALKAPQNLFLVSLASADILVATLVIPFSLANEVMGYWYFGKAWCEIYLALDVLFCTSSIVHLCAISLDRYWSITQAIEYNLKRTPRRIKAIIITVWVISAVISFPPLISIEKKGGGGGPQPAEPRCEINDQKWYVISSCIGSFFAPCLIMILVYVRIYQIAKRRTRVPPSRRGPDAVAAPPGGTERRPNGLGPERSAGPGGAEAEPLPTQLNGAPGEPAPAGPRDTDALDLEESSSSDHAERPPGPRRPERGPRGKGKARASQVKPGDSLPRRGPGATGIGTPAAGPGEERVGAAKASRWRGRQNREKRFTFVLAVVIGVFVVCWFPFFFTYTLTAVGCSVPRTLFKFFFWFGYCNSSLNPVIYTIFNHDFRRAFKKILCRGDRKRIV
T3 sequence (P18825 whole entry): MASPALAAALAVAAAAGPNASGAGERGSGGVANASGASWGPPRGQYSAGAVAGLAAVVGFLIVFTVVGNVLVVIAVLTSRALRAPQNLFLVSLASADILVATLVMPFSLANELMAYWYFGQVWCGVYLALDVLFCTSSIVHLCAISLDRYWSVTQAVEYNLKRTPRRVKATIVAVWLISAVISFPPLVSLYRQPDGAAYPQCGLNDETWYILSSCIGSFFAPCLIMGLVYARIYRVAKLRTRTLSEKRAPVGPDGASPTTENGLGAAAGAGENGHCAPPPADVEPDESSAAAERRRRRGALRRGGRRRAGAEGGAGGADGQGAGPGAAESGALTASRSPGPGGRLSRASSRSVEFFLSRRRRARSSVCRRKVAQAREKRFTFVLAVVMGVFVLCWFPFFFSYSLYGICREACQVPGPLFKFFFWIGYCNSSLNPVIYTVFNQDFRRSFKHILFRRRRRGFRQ
T3 sequence (P18089 whole entry): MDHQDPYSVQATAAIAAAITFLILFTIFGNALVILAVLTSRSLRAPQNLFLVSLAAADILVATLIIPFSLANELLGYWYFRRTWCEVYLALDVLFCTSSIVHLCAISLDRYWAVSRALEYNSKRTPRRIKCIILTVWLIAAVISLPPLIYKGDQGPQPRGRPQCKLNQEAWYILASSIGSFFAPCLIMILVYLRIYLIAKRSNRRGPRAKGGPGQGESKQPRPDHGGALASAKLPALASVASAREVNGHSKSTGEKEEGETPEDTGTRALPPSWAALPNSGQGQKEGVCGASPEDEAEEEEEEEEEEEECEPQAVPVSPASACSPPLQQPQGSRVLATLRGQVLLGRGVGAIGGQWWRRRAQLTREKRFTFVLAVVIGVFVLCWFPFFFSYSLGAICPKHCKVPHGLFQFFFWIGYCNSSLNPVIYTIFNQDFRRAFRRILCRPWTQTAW
How it was run: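 Human platelet-rich plasma pretreated with 1 mM aspirin. Inhibitor at various concentrations added 1 min before epinephrine (30-100 µM).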

[5] = alpha 2 antagonistic adrenoceptor activity in human blood platelets Potency ratio: IC50(medetomidine)/IC50(analog); assay type: functional
How it was run: (§2)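 Inhibition of epinephrine (30-100 µM)-induced primary-wave aggregation in aspirin (1 mM)-treated human platelet-rich plasma, with inhibitor added 1 min before agonist.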

[6] = target: T4, Adrenergic receptor alpha-1 (Rattus norvegicus) (UniProt P15823+P23944+P43140); assay: Antagonistic activity against Alpha-1 adrenergic receptor in rat aorta; assay type: functional, tissue-based
How it was run: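 Rat aorta rings (rats 150-300 g, either sex) contracted by cumulative phenylephrine, with and without the antagonist. KB = [B]/(DR − 1), where DR is the dose ratio in the presence and absence of the antagonist.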

[7] = Alpha 2 antagonistic adrenoceptor activity in human blood platelets Potency ratio: IC50(medetomidine)/IC50(analog); assay type: functional; how it was run: as §2
[8] = target: T1, Adrenergic receptor alpha-2; assay: Alpha-2 adrenergic receptor binding affinity was tested against membrane preparations of rat brain.; how it was run: as §1
[9] = target: T4, Adrenergic receptor alpha-1 (Rattus norvegicus); assay: Agonistic activity against Alpha-1 adrenergic receptor in rat aorta expressed as percent maximal analog response relative to phenylephrine as 100%; assay type: functional, tissue-based
How it was run: (§3)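 Aorta from rats of 150-300 g, either sex. Tissue checked with 30 nM phenylephrine, then a cumulative phenylephrine curve. After 90 min the test agent was added cumulatively. Contraction expressed as % of the maximum to 1 µM phenylephrine (= 100%). EC50 is the molar 50% effective concentration; Emax is the maximal response relative to phenylephrine.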

[10] = target: T3, Adrenergic receptor alpha-2; assay: Antagonistic activity against Alpha-2 adrenergic receptor in human blood platelets; assay type: functional, tissue-based
How it was run: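 Human platelet-rich plasma pretreated with 1 mM aspirin. Inhibitor at various concentrations added 1 min before epinephrine (30-100 µM). Primary-wave aggregation measured; IC50 is the molar 50% inhibitory concentration.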

[11] = Antagonistic activity against alpha2 adrenoceptor in human blood platelets expressed as IC50(medetomidine)/IC50(analog); assay type: functional
How it was run: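 Human platelet-rich plasma; inhibitor at various concentrations added 1 min before triggering aggregation with epinephrine (30-100 µM); aspirin 1 mM routinely added to study the primary-wave aggregation response.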

[12] = target: T2, Adrenergic receptor alpha-1; assay: 50% Molar effective concentration for agonistic activity against Alpha-1 adrenergic receptor in rat aorta; assay type: functional, tissue-based; how it was run: as §3

| SMILES | Ki [1] | Ratio [2] | Ki [3] | IC50 [4] | Ki [8] | other results |
| --- | --- | --- | --- | --- | --- | --- |
| C/C=C(/c1c[nH]cn1)c1cccc2ccccc12 | 1474 nM | 0.26 | 387 nM |  |  |  |
| C/C=C(\c1c[nH]cn1)c1cccc2ccccc12 | 1890 nM | 0.03 | 57 nM | 215400 nM |  | Potency ratio [5]: 0.01; Kb [6]: 3390 nM |
| c1ccc2c3c(ccc2c1)CCCC3c1c[nH]cn1 (stereo unspecified) |  |  | 655 nM | 97700 nM | 1449 nM | Potency ratio [7]: 0.03; Kb [6]: 136 nM |
| c1cc2c3c(cccc3c1)C(c1c[nH]cn1)CC2 (stereo unspecified) | 33 nM | 1.67 | 55 nM | 14300 nM |  | Emax [9]: 38%; Potency ratio [5]: 0.2 |
| CCC(c1c[nH]cn1)c1cccc2ccccc12 (stereo unspecified) | 165 nM | 3.48 | 574 nM |  |  |  |
| Cc1cccc(C(C)c2c[nH]cn2)c1C (stereo unspecified) [MEDETOMIDINE] |  |  |  |  | 25 nM |  |
| C=C(c1c[nH]cn1)c1cccc2ccccc12 | 122 nM | 14.2 | 1734 nM |  |  |  |
| CC(c1c[nH]cn1)c1cccc2ccccc12 (stereo unspecified) | 13 nM | 17.2 | 224 nM |  |  | IC50 [10]: 4300 nM; Emax [9]: 39%; Potency ratio [11]: 0.69; EC50 [12]: 153 nM |
| C[C@H](N)[C@H](O)c1ccc(O)c(O)c1 [LEVONORDEFRIN] |  |  | 9221 nM |  | 205 nM |  |
